In ChEMBL document CHEMBL1148939, “Montacin and cis-montacin, two new cytotoxic monotetrahydrofuran annonaceous acetogenins from Annona montana” (2004):
Values after ≈ are worked out from the molar mass of the structure shown.

Experiments:
PC-3 [1] = experiment: Cytotoxicity against human PC3 cells after 3 days by SRB assay; format: functional; conditions: PC-3, 72 h, read-out: ED50 (the source's name)
Procedure, shortened: (§1)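 Cells were grown in RPMI-1640 with 25 mM HEPES, 0.25% NaHCO3, 10% FBS and kanamycin. Freshly trypsinized cells were seeded at 1500-7500 per well with compound from a DMSO-diluted stock and cultured for 3 days. Attached cells were fixed with cold 50% TCA, stained with 0.4% SRB, and the solubilized dye was read at 562 nm. ED50 is the concentration giving 50% growth reduction over 3 days.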

SK-MEL-2 [2] = experiment: Cytotoxicity against human SK-MEL-2 cells after 3 days by SRB assay in presence of Ca2+; format: functional; conditions: SK-MEL-2, 72 h, read-out: ED50 (the source's name)
Procedure, shortened: (§2)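 This is the 3-day SRB growth assay in RPMI-1640 with 10% FBS and 25 mM HEPES, with CaCl2 added to the bioassay as the Ca2+ source. Trypsinized cells were seeded at 1500-7500 per well with DMSO-diluted compound, then fixed with cold TCA, stained with 0.4% SRB and read at 562 nm. ED50 is the concentration causing 50% growth reduction.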

1A9/ptx-10 [3] = experiment: Cytotoxicity against human 1A9/PTX10 cells after 3 days by SRB assay; format: functional; conditions: 1A9/ptx-10, 72 h, read-out: ED50 (the source's name); procedure, shortened: as §1
HCT-8 [4] = experiment: Cytotoxicity against human HCT8 cells after 3 days by SRB assay in presence of Ca2+; format: functional; conditions: HCT-8, 72 h, read-out: ED50 (the source's name); procedure, shortened: as §2
KB [5] = experiment: Cytotoxicity against human KB cells after 3 days by SRB assay; format: functional; conditions: 72 h, read-out: ED50 (the source's name); procedure, shortened: as §1
SK-MEL-2 [6] = experiment: Cytotoxicity against human SK-MEL-2 cells after 3 days by SRB assay; format: functional; conditions: SK-MEL-2, 72 h, read-out: ED50 (the source's name); procedure, shortened: as §1
[7] = Cytotoxicity against human CAKI cells after 3 days by SRB assay in presence of Ca2+; format: functional; conditions: 72 h, read-out: ED50 (the source's name); procedure, shortened: as §2
1A9/ptx-10 [8] = experiment: Cytotoxicity against human 1A9/PTX10 cells after 6 days by SRB assay in presence of Ca2+; format: functional; conditions: 1A9/ptx-10, 144 h, read-out: ED50 (the source's name)
Procedure, shortened: (§3)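 1A9 ovarian cells or the β-tubulin-mutant PTX10 subline were grown in RPMI-1640 with 10% FBS and 25 mM HEPES. CaCl2 was included in the bioassay as the Ca2+ source. Cells were seeded at 1500-7500 per well with DMSO-diluted compound and cultured for 6 days before SRB staining. The read-out was ED50.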

1A9 [9] = experiment: Cytotoxicity against human 1A9 cells after 6 days by SRB assay in presence of Ca2+; format: functional; conditions: 1A9, 144 h, read-out: ED50 (the source's name); procedure, shortened: as §3
A549 [10] = experiment: Cytotoxicity against human A549 cells after 3 days by SRB assay; format: functional; conditions: A549, 72 h, read-out: ED50 (the source's name); procedure, shortened: as §1
KB [11] = experiment: Cytotoxicity against human vincristine-resistant KB cells after 3 days by SRB assay in presence of Ca2+; format: functional; conditions: 72 h, read-out: ED50 (the source's name); procedure, shortened: as §2
1A9/ptx-10 [12] = experiment: Cytotoxicity against human 1A9/PTX10 cells after 6 days by SRB assay; format: functional; conditions: 1A9/ptx-10, 144 h, read-out: ED50 (the source's name)
Procedure, shortened: (§4)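 Parent 1A9 ovarian cells or the PTX10 subline (mutated β-tubulin) were grown in RPMI-1640 with 25 mM HEPES, 0.25% NaHCO3, 10% FBS and kanamycin. Freshly trypsinized cells were seeded at 1500-7500 per well with DMSO-diluted compound, cultured for 6 days, and evaluated by SRB staining. Activity was expressed as ED50.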

MCF7 [13] = experiment: Cytotoxicity against human MCF7 cells after 3 days by SRB assay in presence of Ca2+; format: functional; conditions: MCF7, 72 h, read-out: ED50 (the source's name); procedure, shortened: as §2
HCT-8 [14] = experiment: Cytotoxicity against human HCT8 cells after 3 days by SRB assay; format: functional; conditions: HCT-8, 72 h, read-out: ED50 (the source's name); procedure, shortened: as §1
1A9 [15] = experiment: Cytotoxicity against human 1A9 cells after 3 days by SRB assay in presence of Ca2+; format: functional; conditions: 1A9, 72 h, read-out: ED50 (the source's name); procedure, shortened: as §2
[16] = Cytotoxicity against human CAKI cells after 3 days by SRB assay; format: functional; conditions: 72 h, read-out: ED50 (the source's name); procedure, shortened: as §1
[17] = Cytotoxicity against human U87MG cells after 3 days by SRB assay in presence of Ca2+; format: functional, U-87MG ATCC; conditions: U-87 MG, 72 h, read-out: ED50 (the source's name)
KB [18] = experiment: Cytotoxicity against human KB cells after 3 days by SRB assay in presence of Ca2+; format: functional; conditions: 72 h, read-out: ED50 (the source's name); procedure, shortened: as §2
1A9 [19] = experiment: Cytotoxicity against human 1A9 cells after 3 days by SRB assay; format: functional; conditions: 1A9, 72 h, read-out: ED50 (the source's name); procedure, shortened: as §1
[20] = Cytotoxicity against human U87MG cells after 3 days by SRB assay; format: functional, U-87MG ATCC; conditions: U-87 MG, 72 h, read-out: ED50 (the source's name)
PC-3 [21] = experiment: Cytotoxicity against human PC3 cells after 3 days by SRB assay in presence of Ca2+; format: functional; conditions: PC-3, 72 h, read-out: ED50 (the source's name); procedure, shortened: as §2
A549 [22] = experiment: Cytotoxicity against human A549 cells after 3 days by SRB assay in presence of Ca2+; format: functional; conditions: A549, 72 h, read-out: ED50 (the source's name); procedure, shortened: as §2
KB [23] = experiment: Cytotoxicity against human vincristine-resistant KB cells after 3 days by SRB assay; format: functional; conditions: 72 h, read-out: ED50 (the source's name); procedure, shortened: as §1
1A9 [24] = experiment: Cytotoxicity against human 1A9 cells after 6 days by SRB assay; format: functional; conditions: 1A9, 144 h, read-out: ED50 (the source's name); procedure, shortened: as §4
1A9/ptx-10 [25] = experiment: Cytotoxicity against human 1A9/PTX10 cells after 3 days by SRB assay in presence of Ca2+; format: functional; conditions: 1A9/ptx-10, 72 h, read-out: ED50 (the source's name); procedure, shortened: as §2
MCF7 [26] = experiment: Cytotoxicity against human MCF7 cells after 3 days by SRB assay; format: functional; conditions: MCF7, 72 h, read-out: ED50 (the source's name); procedure, shortened: as §1

| Compound | EC50 (PC-3 [1]) [µg/mL] | EC50 (1A9/ptx-10 [3]) [µg/mL] | EC50 (HCT-8 [4]) [µg/mL] | EC50 (KB [5]) [µg/mL] | EC50 (1A9/ptx-10 [8]) [µg/mL] | EC50 (1A9 [9]) [µg/mL] | EC50 (A549 [10]) [µg/mL] | EC50 (KB [11]) [µg/mL] | EC50 (1A9/ptx-10 [12]) [µg/mL] | EC50 (MCF7 [13]) [µg/mL] | EC50 (HCT-8 [14]) [µg/mL] | EC50 (1A9 [15]) [µg/mL] | EC50 [17] [µg/mL] | EC50 (KB [18]) [µg/mL] | EC50 (1A9 [19]) [µg/mL] | EC50 [20] [µg/mL] | EC50 (PC-3 [21]) [µg/mL] | EC50 (A549 [22]) [µg/mL] | EC50 (KB [23]) [µg/mL] | EC50 (1A9 [24]) [µg/mL] | also measured |
| --- | --- | --- | --- | --- | --- | --- | --- | --- | --- | --- | --- | --- | --- | --- | --- | --- | --- | --- | --- | --- | --- |
| CCCCCCC[C@H](O)[C@@H]1CC[C@@H]([C@@H](O)CCCCCCCCCC[C@H](O)CC(=O)CC[C@@H](O)CC2=C[C@H](C)OC2=O)O1 [MONTACIN] | > 20 | > 10 | 12.3 | 16.6 (≈ 27.2 µM) | 2.8 | 4.5 | 12.9 (≈ 21.1 µM) | 13.9 | 7.9 (≈ 12.9 µM) | 5.5 | 16.5 (≈ 27 µM) | 6.7 | 14.2 | 9.1 | > 10 | > 20 | 14.2 | 7.4 | > 20 | 6.7 (≈ 11 µM) | EC50 (SK-MEL-2 [2]): 13.3 µg/mL; EC50 (SK-MEL-2 [6]): 11.2 µg/mL (≈ 18.3 µM); EC50 [7]: 14.2 µg/mL; EC50 [16]: > 20 µg/mL; EC50 (1A9/ptx-10 [25]): 7.5 µg/mL; EC50 (MCF7 [26]): 10 µg/mL (≈ 16.4 µM) |
| CCCCCCC[C@@H](O)[C@H]1CC[C@@H]([C@@H](O)CCCCCCCCCC[C@@H](O)CC(=O)CC[C@@H](O)CC2=C[C@H](C)OC2=O)O1 | 11.9 (≈ 19.5 µM) | 5.9 (≈ 9.66 µM) | 11.7 | 7.7 (≈ 12.6 µM) | 0.11 | 0.13 | 6 (≈ 9.82 µM) | 13.8 | 1.8 (≈ 2.95 µM) | 6.4 | 12.9 (≈ 21.1 µM) | 2 | 14.3 | 8.2 | 3.6 (≈ 5.89 µM) | 15 (≈ 24.6 µM) | 12.1 | 5.5 | 13.4 (≈ 21.9 µM) | 0.54 (≈ 0.884 µM) | EC50 (1A9/ptx-10 [25]): 5.3 µg/mL; EC50 (MCF7 [26]): 6.7 µg/mL (≈ 11 µM) |
